From ChEMBL document CHEMBL1147081, “Structure of the deacetylase LpxC bound to the antibiotic CHIR-090: Time-dependent inhibition and specificity in ligand binding” (Proc Natl Acad Sci U S A, 2007)

Legend:
[1] = substrate: C[C@@H](O)[C@H](NC(=O)c1ccc(C#Cc2ccc(CN3CCOCC3)cc2)cc1)C(=O)NO; assay: Activity of Escherichia coli LpxC
Summary of the method: (§1)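 Wild-type and site-directed mutant LpxC (E. coli, R. leguminosarum) expressed and purified, then assayed by a previously described method. Substrate was UDP-3-O-(R-3-hydroxymyristoyl)-N-acetylglucosamine, varied for Michaelis–Menten analysis. KM and kcat came from data sets pooling multiple independent experiments.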

[2] = substrate: C[C@@H](O)[C@H](NC(=O)c1ccc(C#Cc2ccc(CN3CCOCC3)cc2)cc1)C(=O)NO; assay: Ratio of Kcat to Km for Escherichia coli LpxC; summary of the method: as §1
[3] = substrate: C[C@@H](O)[C@H](NC(=O)c1ccc(C#Cc2ccc(CN3CCOCC3)cc2)cc1)C(=O)NO; assay: Ratio of Kcat to Km of Escherichia coli LpxC Q202W/G210S mutant; summary of the method: as §1
[4] = substrate: C[C@@H](O)[C@H](NC(=O)c1ccc(C#Cc2ccc(CN3CCOCC3)cc2)cc1)C(=O)NO; assay: Activity of Escherichia coli LpxC Q202W/G210S mutant; summary of the method: as §1
[5] = substrate: C[C@@H](O)[C@H](NC(=O)c1ccc(C#Cc2ccc(CN3CCOCC3)cc2)cc1)C(=O)NO; assay: Activity of Rhizobium leguminosarum LpxC S214G mutant; summary of the method: as §1
[6] = substrate: C[C@@H](O)[C@H](NC(=O)c1ccc(C#Cc2ccc(CN3CCOCC3)cc2)cc1)C(=O)NO; assay: Ratio of Kcat to Km of Rhizobium leguminosarum LpxC S214G mutant; summary of the method: as §1
[7] = substrate: C[C@@H](O)[C@H](NC(=O)c1ccc(C#Cc2ccc(CN3CCOCC3)cc2)cc1)C(=O)NO; assay: Activity of Rhizobium leguminosarum LpxC W206Q/S214G mutant; summary of the method: as §1
[8] = substrate: C[C@@H](O)[C@H](NC(=O)c1ccc(C#Cc2ccc(CN3CCOCC3)cc2)cc1)C(=O)NO; assay: Ratio of Kcat to Km of Rhizobium leguminosarum LpxC W206Q/S214G mutant; summary of the method: as §1

B1: UDP-3-O-acyl-N-acetylglucosamine deacetylase (Escherichia coli K-12), P0A725 (protein)
chain: MIKQRTLKRIVQATGVGLHTGKKVTLTLRPAPANTGVIYRRTDLNPPVDFPADAKSVRDTMLCTCLVNEHDVRISTVEHLNAALAGLGIDNIVIEVNAPEIPIMDGSAAPFVYLLLDAGIDELNCAKKFVRIKETVRVEDGDKWAEFKPYNGFSLDFTIDFNHPAIDSSNQRYAMNFSADAFMRQISRARTFGFMRDIEYLQSRGLCLGGSFDCAIVVDDYRVLNEDGLRFEDEFVRHKMLDAIGDLFMCGHNIIGAFTAYKSGHALNNKLLQAVLAKQEAWEYVTFQDDAELPLAFKAPSAVLA
- Km [1]: 4 µM
- kcat [1]: 4.2 s⁻¹
- kcat/Km [2]: 1.1 10^6/M/s

B2: UDP-3-O-acyl-N-acetylglucosamine deacetylase (Escherichia coli K-12), P0A725 Q202W,G210S (protein)
chain: MIKQRTLKRIVQATGVGLHTGKKVTLTLRPAPANTGVIYRRTDLNPPVDFPADAKSVRDTMLCTCLVNEHDVRISTVEHLNAALAGLGIDNIVIEVNAPEIPIMDGSAAPFVYLLLDAGIDELNCAKKFVRIKETVRVEDGDKWAEFKPYNGFSLDFTIDFNHPAIDSSNQRYAMNFSADAFMRQISRARTFGFMRDIEYLWSRGLCLGSSFDCAIVVDDYRVLNEDGLRFEDEFVRHKMLDAIGDLFMCGHNIIGAFTAYKSGHALNNKLLQAVLAKQEAWEYVTFQDDAELPLAFKAPSAVLA
- kcat/Km [3]: 1.5 10^6/M/s
- Km [4]: 11 µM
- kcat [4]: 1.6 s⁻¹

B3: UDP-3-O-acyl-N-acetylglucosamine deacetylase (Rhizobium leguminosarum bv. trifolii (strain WSM1325)), C6ARS9 S214G (protein)
chain: MAIGLLGFQTTVSRPVTLSGTGVHSGAEVSITLNPAESDTGVVFQRLHDNGDITELKAVSSQVGNTDLCTVLGFSPAHSVATIEHVMAAVYALGLDNVVIEVQGSEMPIMDGSSLPFVEAIEQVGLVSLGVKRRYIRITKPVRIEHGGSWSEFRPYDGTRFEVEIDFECPLIGRQKWAGDMTPAVFKAELSRARTFGFMRDVERLWASGHALGGSLENSVVISDDNTVINVEGLRYAKDEFVRHKTLDAVGDLSLAGVQFIGCYRSYRGGHKMNANALKALLADSSAYEVVETSTPRQRVAARELIAVSASEFAPWSA
- Km [5]: 3.9 µM
- kcat [5]: 0.12 s⁻¹
- kcat/Km [6]: 3.1 10^4/M/s

B4: UDP-3-O-acyl-N-acetylglucosamine deacetylase (Rhizobium leguminosarum bv. trifolii (strain WSM1325)), C6ARS9 W206Q,S214G (protein)
chain: MAIGLLGFQTTVSRPVTLSGTGVHSGAEVSITLNPAESDTGVVFQRLHDNGDITELKAVSSQVGNTDLCTVLGFSPAHSVATIEHVMAAVYALGLDNVVIEVQGSEMPIMDGSSLPFVEAIEQVGLVSLGVKRRYIRITKPVRIEHGGSWSEFRPYDGTRFEVEIDFECPLIGRQKWAGDMTPAVFKAELSRARTFGFMRDVERLQASGHALGGSLENSVVISDDNTVINVEGLRYAKDEFVRHKTLDAVGDLSLAGVQFIGCYRSYRGGHKMNANALKALLADSSAYEVVETSTPRQRVAARELIAVSASEFAPWSA
- Km [7]: 10 µM
- kcat [7]: 0.14 s⁻¹
- kcat/Km [8]: 1.4 10^4/M/s
